Experimental data as given in ChEMBL document CHEMBL1135972 (J Med Chem, 2002).
Converted amounts (≈) assume the structure as drawn.

Experiments:
WIL2 [1] = test: Growth inhibitory activity against human lymphoblastoid W1L2 cell line; format: functional, cell-based
Procedure, shortened: (§1)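 IC50 read by cell counting. For the folate-rescue arm, W1L2 medium carried 10 μM thymidine plus 50 μM hypoxanthine. Values are mean ± SD or individual results.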

WIL2 [2] = test: Growth inhibitory activity against human lymphoblastoid W1L2 cell line in presence of 10 uM thymidine/50 uM hypoxanthine; format: functional, cell-based; procedure, shortened: as §1
[3] = Growth inhibitory activity against human lymphoblastoid W1L2:R865 cell line; format: functional, cell-based; procedure, shortened: as §1
[4] = Solubility at pH 6.0 was determined; format: physicochemical; conditions: buffer
Procedure, shortened: (§2)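 About 2 mg solid shaken 18 h at 25 °C in the dark, then settled 30 min. pH rechecked (±0.2, readjusted, then 60 min re-equilibration). Centrifuged 1000g 15 min, 0.2 μm filtered, diluted 1:1 with MeCN. Assayed by RP18 HPLC, UV 295 nm, against a 3-point standard curve.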

[5] = Solubility at pH 7.4 was determined; format: physicochemical; conditions: buffer; procedure, shortened: as §2
[6] = Solubility at pH 7.4; format: physicochemical; conditions: buffer; procedure, shortened: as §2
[7] = Solubility at pH 6.0; format: physicochemical; conditions: buffer; procedure, shortened: as §2
Proteasome = test: Chymotryptic inhibitory activity against 26S proteasome; format: functional, subcellular

Row | Compound | IC50 (WIL2 [1]) | IC50 (WIL2 [2]) | IC50 [3] | solubility [4] | solubility [5] | solubility [6] | solubility [7] | IC50 (Proteasome)
1 | C#CCN(Cc1cc2c(=O)n(C)c(CN(CC)CC)nc2cc1Cl)c1ccc(C(=O)NCc2cccnc2)cc1 | 0.71 nM | 0.73 nM | > 50000 nM |  |  |  |  | 
2 | C#CCN(Cc1cc2c(=O)n(C)c(CN3CCN(CC)CC3)nc2cc1Cl)c1ccc(C(=O)NCc2cccnc2)cc1 | 0.78 nM | 0.78 nM | 22000 nM | 1760 µM (≈ 1060 µg/mL) | 286 µM (≈ 171 µg/mL) |  |  | 
3 | C#CCN(Cc1cc2c(=O)n(C)c(CN3CCN(c4ccccc4)CC3)nc2cc1Cl)c1ccc(C(=O)NCc2cccnc2)cc1 | 7.2 nM | 5.4 nM | 940 nM | 23 µM (≈ 14.9 µg/mL) | 5 µM (≈ 3.23 µg/mL) |  |  | 
4 | C#CCN(Cc1cc2c(=O)n(CC(=O)N(CC)CC)c(CN3CCCCC3)nc2cc1Cl)c1ccc(C(=O)NCc2cccnc2)cc1 | 9.4 nM | 8.4 nM | 19000 nM | 2 µM (≈ 1.34 µg/mL) | 2 µM (≈ 1.34 µg/mL) |  |  | 
5 | C#CCN(Cc1cc2c(=O)n(C)c(CN3CCN(CCO)CC3)nc2cc1Cl)c1ccc(C(=O)NCc2cccnc2)cc1 | 7 nM | 7.1 nM | 22000 nM | 992 µM (≈ 609 µg/mL) | 75 µM (≈ 46.1 µg/mL) |  |  | 
6 | C#CCN(Cc1cc2c(O)nc(C)nc2cc1Br)c1ccc(C(=O)NCc2cccnc2)cc1 | 2.8 nM | 2.2 nM | 610 nM |  |  | 2.3 µM (≈ 1.19 µg/mL) | < 1 µM | 
7 | C#CCN(Cc1cc2c(=O)n(C)c(CN3CCN(C)CC3)nc2cc1Cl)c1ccc(C(=O)NCc2cccnc2)cc1 | 0.49 nM | 0.32 nM | 13000 nM | 636 µM (≈ 372 µg/mL) | 146 µM (≈ 85.3 µg/mL) |  |  | 3000 nM
8 | C#CCN(Cc1cc2c(=O)n(C)c(CN3CCCC3)nc2cc1Cl)c1ccc(C(=O)NCc2cccnc2)cc1 | 0.7 nM | 0.76 nM | 24000 nM |  |  |  |  | 
9 | C#CCN(Cc1cc2c(=O)n(C)c(CN3CCCCC3)nc2cc1Cl)c1ccc(C(=O)NCCCn2cncn2)cc1 | 840 nM | 800 nM | 20000 nM | 80 µM (≈ 47 µg/mL) | 6 µM (≈ 3.52 µg/mL) |  |  | 
10 | C#CCN(Cc1cc2c(=O)n(CC(=O)N3CCCCC3)c(CN3CCCCC3)nc2cc1Cl)c1ccc(C(=O)NCc2cccnc2)cc1 | 8.4 nM | 7.4 nM | > 50000 nM |  |  |  |  | 
11 | C#CCN(Cc1cc2c(=O)n(CC(=O)OC)c(CN3CCCCC3)nc2cc1Cl)c1ccc(C(=O)NCc2cccnc2)cc1 | 11 nM | 9.6 nM | 23000 nM |  |  |  |  | 
12 | C#CCN(Cc1cc2c(=O)n(C)c(CN3CCCCC3)nc2cc1Cl)c1ccc(C(=O)NCc2cccnc2)cc1 | 0.8 nM | 0.78 nM | 14000 nM |  |  |  |  | 
13 | C#CCN(Cc1cc2c(=O)n(C)c(CN3CCC[C@H]3C(=O)OC)nc2cc1Cl)c1ccc(C(=O)NCc2cccnc2)cc1 | 18 nM | 14 nM | 24000 nM |  |  |  |  | 
14 | C#CCN(Cc1cc2c(=O)n(C)c(CN3CCOCC3)nc2cc1Cl)c1ccc(C(=O)NCc2cccnc2)cc1 | 2 nM | 2 nM | 19000 nM | 3 µM (≈ 1.71 µg/mL) | 2 µM (≈ 1.14 µg/mL) |  |  | 
15 | C#CCN(Cc1cc2c(=O)n(C)c(CN3CCN(C)CC3)nc2cc1Cl)c1ccc(C(=O)NCCCn2ccnc2)cc1 | 2.1 nM | 2.3 nM | 18000 nM | 934 µM (≈ 561 µg/mL) | 96 µM (≈ 57.7 µg/mL) |  |  | 
16 | C#CCN(Cc1cc2c(=O)n(C)c(CN3CCC(O)CC3)nc2cc1Cl)c1ccc(C(=O)NCc2cccnc2)cc1 | 0.72 nM | 0.7 nM | 18000 nM | 2 µM (≈ 1.17 µg/mL) | 0.5 µM (≈ 0.293 µg/mL) |  |  | 
